Assay results reported in ChEMBL document CHEMBL4033782, “Structural Modification of Natural Product Tanshinone I Leading to Discovery of Novel Nitrogen-Enriched Derivatives with Enhanced Anticancer Profile and Improved Drug-like Properties” (J Med Chem, 2018).
Active and inactive are the calls of the source. No cut-off for these calls is given here.

Tests used:
Liver [1] = test: Intrinsic clearance in rat liver microsomes assessed per mg protein up to 60 mins by LC-MS/MS analysis; format: ADME, microsome; conditions: 1 h
In short: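 Liver microsomes (0.33 mg/mL protein) in 0.1 M Tris/HCl pH 7.4 with 5 mM MgCl2, 1 mM NADPH, compound at 0.1 μM final (0.01% DMSO, 0.005% BSA), 37 °C; samples at 0, 7, 17, 30, 60 min quenched in methanol, centrifuged, LC-MS/MS; T1/2 and Clint per g protein derived.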

HCT-116 [2] = test: Induction of apoptosis in human HCT116 cells assessed as late apoptotic cells at 2 uM after 48 hrs by Annexin V-FITC/propidium iodide staining-based FACS analysis (reference value: 5.74%); format: functional
HCT-116 [3] = test: Induction of apoptosis in human HCT116 cells assessed as cleavage of PARP at 2 uM after 48 hrs by Western blot analysis; format: functional, cell-based
In short: (§1)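 HCT116 cells, with or without a 1 h pretreatment with 20 μM Z-VAD-FMK, exposed for 48 h. Lysed on ice in Hepes/NaCl/Triton X-100 buffer with protease/phosphatase inhibitors and clarified at 12,000×g. Equal protein run by SDS-PAGE, blotted to nitrocellulose, probed overnight at 4 °C for PARP, caspase 3, caspase 7 and β-actin. HRP secondaries, ECL detection.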

[4] = Oral bioavailability in Sprague-Dawley rat at 3.90 mg/kg by LC-ESI-MS/MS analysis; format: ADME, organism-based; conditions: in vivo, 3.9 mg/kg
HCT-116 [5] = test: Induction of apoptosis in human HCT116 cells assessed as activation of caspase 3/7 at 2 uM after 48 hrs by Western blot analysis; format: functional, cell-based; in short: as §1
[6] = Half life in human liver microsomes at 0.1 uM up to 60 mins by LC-MS/MS analysis; format: ADME, microsome
In short: (§2)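 Compound at 0.1 μM final (0.01% DMSO, 0.005% BSA) incubated at 37 °C with human, rat or mouse liver microsomes (0.33 mg/mL protein) in 0.1 M Tris/HCl pH 7.4, with 5 mM MgCl2 and 1 mM NADPH. Samples taken at 0, 7, 17, 30 and 60 min, quenched by methanol precipitation, centrifuged, and parent measured by LC-MS/MS. T1/2 and Clint derived.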

Liver [7] = test: Half life in mouse liver microsomes at 0.1 uM up to 60 mins by LC-MS/MS analysis; format: ADME, microsome; conditions: microsomes, 1 h, 0.1 µM; in short: as §2
Liver [8] = test: Intrinsic clearance in human liver microsomes assessed as per mg protein up to 60 mins by LC-MS/MS analysis; format: ADME, microsome; conditions: 1 h; in short: as §2
Liver [9] = test: Intrinsic clearance in mouse liver microsomes assessed per mg protein up to 60 mins by LC-MS/MS analysis; format: ADME, microsome; conditions: 1 h; in short: as §2
[10] = Half life in rat liver microsomes at 0.1 uM up to 60 mins by LC-MS/MS analysis; format: ADME, microsome; in short: as §2
[11] = Antiproliferative activity against human KB/VCR cells after 72 hrs by sulforhodamine B assay; format: functional, cell-based
In short: (§3)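 Cells grown in ATCC-specified medium with 10% heat-inactivated FBS, penicillin/streptomycin and 10 mM Hepes, at 37 °C under 5% CO2. Seeded, cultured overnight, then exposed to gradient concentrations for 72 h. Growth read by SRB staining; inhibition % = [1−(A450 treated/A450 control)]×100. IC50 obtained by the Logit method from independent experiments.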

HCT-116 [12] = test: Induction of apoptosis in human HCT116 cells assessed as activation of caspase 3/7 at 1.0 to 4.0 uM after 24 hrs by Caspase-Glo 3/7 assay
[13] = Aqueous solubility of the compound by HPLC method; format: physicochemical; conditions: buffer
In short: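 Solubility determined by an HPLC method, with one-point calibration against standards of known concentration. Mean ± SD of at least three independent experiments.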

HCT-116 [14] = test: Induction of apoptosis in human HCT116 cells pretreated with Z-VAD-FMK pan-caspase inhibitor for 1 hr assessed as early apoptotic cells at 2 uM after 48 hrs by Annexin V-FITC/propidium iodide staining-based FACS analysis (reference value: 1.34%); format: functional; parameters: scale not given: the % may be the effect or the level left
HCT-116 [15] = test: Induction of apoptosis in human HCT116 cells pretreated with Z-VAD-FMK pan-caspase inhibitor for 1 hr assessed as cleavage of PARP at 2 uM after 48 hrs by Western blot analysis; format: functional, cell-based; in short: as §1
HCT-116 [16] = test: Induction of apoptosis in human HCT116 cells assessed as early apoptotic cells at 2 uM after 48 hrs by Annexin V-FITC/propidium iodide staining-based FACS analysis (reference value: 2.35%); format: functional
HCT-116 [17] = test: Induction of apoptosis in human HCT116 cells pretreated with Z-VAD-FMK pan-caspase inhibitor for 1 hr assessed as activation of caspase 3/7 at 2 uM after 48 hrs by Western blot analysis; format: functional, cell-based; in short: as §1
KB = test: Antiproliferative activity against human KB cells after 72 hrs by sulforhodamine B assay; format: functional, cell-based; in short: as §3
[18] = Half life in Sprague-Dawley rat at 3.90 mg/kg, po by LC-ESI-MS/MS analysis; format: ADME, organism-based; conditions: in vivo, 3.9 mg/kg
HCT-116 [19] = test: Induction of apoptosis in human HCT116 cells pretreated with Z-VAD-FMK pan-caspase inhibitor for 1 hr assessed as late apoptotic cells at 2 uM after 48 hrs by Annexin V-FITC/propidium iodide staining-based FACS analysis (reference value: 3.15%); format: functional; parameters: scale not given: the % may be the effect or the level left

Cc1coc2c1C(=O)C(=O)c1c-2ccc2c(C)cccc12 [TANSHINONE I]
intrinsic clearance (Liver [1]): 836 mL/min/g | Activity (HCT-116 [2]): 5.46% | Activity (HCT-116 [3]): inactive | bioavailability [4]: 0% | Activity (HCT-116 [5]): inactive | half-life at 0.1 µM [6]: 6.45 min | t1/2 (Liver [7]): Nd(Unstable) | intrinsic clearance (Liver [8]): 325 mL/min/g | intrinsic clearance (Liver [9]): Nd(Unstable) | half-life at 0.1 µM [10]: 2.51 min | IC50 [11]: 4.4 µM | Activity (HCT-116 [12]): inactive | solubility [13]: < 0.1 µg/mL | Activity (HCT-116 [14]): 4.24% | Activity (HCT-116 [15]): inactive | Activity (HCT-116 [16]): 3.81% | Activity (HCT-116 [17]): inactive | IC50 (KB): 5.87 µM | half-life [18]: 10.2 min | Activity (HCT-116 [19]): 7.11%
